Measured values taken from publication PMC10373466 (ACS Omega, 2023).
“And” between values parts separate entries of the source, which are not always exact repeats. Equal entries are not always repeated.

Assays:
[1] = In vitro neurotoxicity MTT assay; format: cell-based; conditions: human, SH-SY5Y neuroblastoma cells
[2] = target: hAChE (Homo sapiens, UniProt P22303); experiment: In vitro AChE inhibition assay; format: biochemical; conditions: for IC50: in vitro AChE inhibition IC50 ± SD, Ellman method, n = 3
[3] = Metal chelation assay, UV–vis spectroscopy; format: physicochemical; conditions: compound 30 μM, CuSO4 30 μM, ethanol
Summary of the method: (§1)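 Test compound and metal salt (CuSO4, ZnSO4 or FeSO4) mixed in ethanol, both at 30 μM final, and incubated 30 min at room temperature. UV-vis spectra were recorded from 200 to 600 nm for the compound alone, the metal alone and the mixture. Spectra of metal alone and compound alone were subtracted from the mixture spectrum to give the difference spectrum attributed to complex formation.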

[4] = Metal chelation assay, UV–vis spectroscopy; format: physicochemical; conditions: compound 30 μM, ZnSO4 30 μM, ethanol
Summary of the method: as §1

[5] = target: Aβ1–42 (Homo sapiens, UniProt P05067); experiment: Self-induced Aβ1–42 aggregation inhibition; format: biochemical; conditions: for IC50: Aβ1–42 aggregation inhibition IC50, self-induced aggregation; for inhibition at 10 µM: read-out: Aβ1–42 (% inhibition at 10 μM)
[6] = Metal chelation assay, UV–vis spectroscopy; format: physicochemical; conditions: compound 30 μM, FeSO4 30 μM, ethanol
Summary of the method: as §1

[7] = target: BACE-1 (Homo sapiens, UniProt P56817); experiment: β-Secretase inhibition assay; format: biochemical; conditions: BACE-1 IC50 ± SD
[8] = In vitro hepatotoxicity MTT assay; conditions: human
[9] = test system: HepG2 cell line; experiment: In vitro hepatotoxicity MTT assay; conditions: ratio of hepatotoxicity IC50 to AChE IC50
[10] = target: hBuChE (Homo sapiens, UniProt P06276); experiment: In vitro BuChE inhibition assay; format: biochemical; conditions: for IC50: BuChE IC50 ± SD, modified Ellman method
[11] = Total antioxidant capacity; conditions: Trolox TAC value = 1.00
[12] = target: T1, hMAO-B (Homo sapiens, UniProt P27338); experiment: biochemical; format: biochemical
T1 sequence (P27338 1-520): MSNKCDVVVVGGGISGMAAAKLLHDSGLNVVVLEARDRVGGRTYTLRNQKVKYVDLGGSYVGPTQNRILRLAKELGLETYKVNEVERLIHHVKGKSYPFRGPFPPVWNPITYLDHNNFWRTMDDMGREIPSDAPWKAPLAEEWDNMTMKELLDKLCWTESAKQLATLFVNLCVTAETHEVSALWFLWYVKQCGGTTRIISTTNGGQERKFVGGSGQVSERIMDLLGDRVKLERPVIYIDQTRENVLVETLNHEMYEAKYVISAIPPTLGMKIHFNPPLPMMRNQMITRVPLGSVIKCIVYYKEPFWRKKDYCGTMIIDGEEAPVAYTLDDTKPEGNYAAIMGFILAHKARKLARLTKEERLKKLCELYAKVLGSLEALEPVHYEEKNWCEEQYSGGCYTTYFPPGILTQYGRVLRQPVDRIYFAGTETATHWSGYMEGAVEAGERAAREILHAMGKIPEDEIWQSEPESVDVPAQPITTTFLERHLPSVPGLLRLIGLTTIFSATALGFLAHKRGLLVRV

Sequence of hBuChE (P06276 29-602): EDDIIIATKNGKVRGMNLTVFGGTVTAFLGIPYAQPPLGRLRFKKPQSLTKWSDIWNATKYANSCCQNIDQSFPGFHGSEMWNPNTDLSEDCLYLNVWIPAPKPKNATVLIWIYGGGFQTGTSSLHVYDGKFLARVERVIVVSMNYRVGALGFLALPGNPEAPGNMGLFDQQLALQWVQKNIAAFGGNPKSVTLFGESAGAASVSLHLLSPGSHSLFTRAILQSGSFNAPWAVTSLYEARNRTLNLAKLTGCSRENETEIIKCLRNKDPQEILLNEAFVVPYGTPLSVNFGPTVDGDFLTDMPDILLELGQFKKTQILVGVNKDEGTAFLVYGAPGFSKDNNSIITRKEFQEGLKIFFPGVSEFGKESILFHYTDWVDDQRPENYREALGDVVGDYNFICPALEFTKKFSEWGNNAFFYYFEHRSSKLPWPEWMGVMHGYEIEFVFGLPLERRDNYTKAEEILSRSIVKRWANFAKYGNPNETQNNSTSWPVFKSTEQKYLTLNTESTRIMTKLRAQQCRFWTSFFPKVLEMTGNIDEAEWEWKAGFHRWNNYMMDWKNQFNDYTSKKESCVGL
Sequence of Aβ1–42 (P05067 672-713): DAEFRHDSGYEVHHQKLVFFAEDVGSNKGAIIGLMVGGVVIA
Sequence of BACE-1 (P56817 46-501): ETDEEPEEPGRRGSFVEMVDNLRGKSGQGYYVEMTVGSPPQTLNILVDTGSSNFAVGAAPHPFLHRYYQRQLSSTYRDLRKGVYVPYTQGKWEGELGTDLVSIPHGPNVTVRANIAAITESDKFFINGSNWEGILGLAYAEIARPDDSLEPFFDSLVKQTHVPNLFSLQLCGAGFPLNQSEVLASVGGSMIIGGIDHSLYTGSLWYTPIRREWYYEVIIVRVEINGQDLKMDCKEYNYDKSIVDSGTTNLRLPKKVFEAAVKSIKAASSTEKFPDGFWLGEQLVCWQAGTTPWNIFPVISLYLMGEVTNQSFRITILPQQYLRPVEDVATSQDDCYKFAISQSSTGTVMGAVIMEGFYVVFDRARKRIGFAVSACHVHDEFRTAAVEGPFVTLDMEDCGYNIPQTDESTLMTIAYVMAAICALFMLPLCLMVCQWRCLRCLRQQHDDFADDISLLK
Sequence of hAChE (P22303 32-614): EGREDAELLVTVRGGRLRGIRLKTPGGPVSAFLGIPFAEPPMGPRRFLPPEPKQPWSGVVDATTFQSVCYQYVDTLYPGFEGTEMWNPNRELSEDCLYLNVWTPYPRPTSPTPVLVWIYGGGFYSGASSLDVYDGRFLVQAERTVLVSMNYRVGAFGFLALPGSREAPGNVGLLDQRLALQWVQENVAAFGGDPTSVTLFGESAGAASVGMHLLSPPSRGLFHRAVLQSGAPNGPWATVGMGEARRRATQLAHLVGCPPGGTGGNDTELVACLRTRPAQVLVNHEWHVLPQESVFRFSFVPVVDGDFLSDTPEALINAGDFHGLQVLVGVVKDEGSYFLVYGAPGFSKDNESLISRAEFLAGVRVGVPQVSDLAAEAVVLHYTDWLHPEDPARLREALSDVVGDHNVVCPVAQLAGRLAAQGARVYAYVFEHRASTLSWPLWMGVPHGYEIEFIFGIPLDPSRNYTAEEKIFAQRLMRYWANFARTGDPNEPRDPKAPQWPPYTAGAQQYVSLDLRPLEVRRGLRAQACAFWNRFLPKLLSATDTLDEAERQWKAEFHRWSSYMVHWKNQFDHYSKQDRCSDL

Compound | IC50 [1] [µM] | AChE SI (selectivity index) = IC50 of BuChE/IC50 of AChE [2] | IC50 [2] [µM] | UV–vis spectral change on addition of CuSO4 (metal chelation) [3] | UV–vis spectral change on addition of ZnSO4 (metal chelation) [4] | IC50 [5] [µM] | inhibition at 10 µM [5] [%] | UV–vis spectral change on addition of FeSO4 (metal chelation) [6] | IC50 [7] [µM] | IC50 at 24 h [8] [µM] | safety index ratio (SI) [9] | BuChE SI (selectivity index) = IC50 of AChE/IC50 of BuChE [10] | fold more active than rivastigmine (BuChE inhibition) [10] [fold] | IC50 [10] | total antioxidant capacity (Trolox equivalent) [11] | IC50 [12] [µM] | times better than iproniazid (MAO-B inhibition) [12] [times] | times more active than curcumin (Aβ aggregation inhibition) [5] [fold]
Cc1ccc(S(=O)(=O)Oc2ccc3c(c2)Oc2nc4c(c(N)c2C3c2ccc(Cl)c(Cl)c2)CCCC4)cc1 (centres unmarked) [4n, 11-Amino-12-(3,4-dichlorophenyl)-7,9,10,12-tetrahydro-8H-chromeno[2,3-b]quinolin-3-yl-4-methylbenzenesulfonate] | 91.7 ± 4.06 | 0.38 | 0.47 ± 0.02 | remarkable hyperchromic effect | remarkable hyperchromic effect | 17.4 ± 0.68 | 40 | remarkable hyperchromic effect | 0.25 ± 0.011 | 67.4 ± 3.3 | 141.53 | 2.59 | ~4 | 0.18 ± 0.011 µM | 0.66 ± 0.026 μmol of Trolox equivalent/μmol tested compound | 3.73 ± 0.13 | ~2 | –
COc1ccc(S(=O)(=O)Oc2ccc3c(c2)Oc2nc4c(c(N)c2C3c2cccc(OC)c2)CCCC4)cc1 (centres unmarked) [4g, 11-Amino-12-(3-methoxyphenyl)-7,9,10,12-tetrahydro-8H-chromeno[2,3-b]quinolin-3-yl-4-methoxybenzenesulfonate] | 86 ± 3.81 | 1.18 | 0.3 ± 0.01 | hyperchromic shifts | slight hypochromic shift | 11.7 ± 0.45 | 43 | hyperchromic shifts | 1.46 ± 0.068 | 126 ± 5.3 | 417.88 | 0.85 | – | 0.35 ± 0.021 µM | – | 12.7 ± 0.43 | – | –
Nc1c2c(nc3c1C(c1ccc(Cl)c(Cl)c1)c1ccc(OCC(=O)c4ccc(Cl)cc4)cc1O3)CCCC2 (centres unmarked) [5d, 2-[11-Amino-12-(3,4-dichlorophenyl)-7,9,10,12-tetrahydro-8H-chromeno[2,3-b]quinolin-3-yl]oxy-1-(4-chlorophenyl)ethan-1-one] | 71.1 ± 2.8 | 0.59 | 0.25 ± 0.01 | slight hyperchromic shift | slight hyperchromic shift | 0.74 ± 0.03 | 76 | noticeable optical shift | 0.44 ± 0.021 | 154 ± 6.2 | 611.51 | 1.69 | 5 | 0.14 ± 0.009 µM | – | 2.42 ± 0.08 | ~3 | 8
Nc1c2c(nc3c1C(c1cccc([N+](=O)[O-])c1)c1ccc(OCC(=O)c4ccc(Cl)cc4)cc1O3)CCCC2 (centres unmarked) [5c, 2-[11-Amino-12-(3-nitrophenyl)-7,9,10,12-tetrahydro-8H-chromeno[2,3-b]quinolin-3-yl]oxy-1-(4-chlorophenyl)ethan-1-one] | 36.3 ± 1.43 | 0.19 | 0.44 ± 0.02 | noteworthy hyperchromic effect | slight hyperchromic effect | 2.85 ± 0.11 | 59 | noteworthy hyperchromic effect | 0.38 ± 0.017 | 188 ± 6.9 | 427.73 | 5.37 | 10 | 0.082 µM and 0.08 µM | 0.88 ± 0.034 μmol of Trolox equivalent/μmol tested compound | 5.15 ± 0.17 | – | –
Nc1c2c(nc3c1C(c1cccc([N+](=O)[O-])c1)c1ccc(OS(=O)(=O)c4ccc(F)cc4)cc1O3)CCCC2 (centres unmarked) [4c, 11-Amino-12-(3-nitrophenyl)-7,9,10,12-tetrahydro-8H-chromeno[2,3-b]quinolin-3-yl-4-fluorobenzenesulfonate] | 27.9 ± 1.24 | 1.11 | 0.62 ± 0.03 | extraordinary hyperchromic shifts | extraordinary hyperchromic shifts | 4.28 ± 0.17 | 47 | extraordinary hyperchromic shifts | 2.68 ± 0.123 | 78.3 ± 3.6 | 125.26 | 0.90 | – | 0.69 ± 0.041 µM | 0.80 ± 0.032 μmol of Trolox equivalent/μmol tested compound | 8.04 ± 0.27 | – | –
Nc1c2c(nc3c1C(c1ccc(Cl)c(Cl)c1)c1ccc(OCC(=O)c4ccccc4)cc1O3)CCCC2 (centres unmarked) [5i, 2-[11-Amino-12-(3,4-dichlorophenyl)-7,9,10,12-tetrahydro-8H-chromeno[2,3-b]quinolin-3-yl]oxy-1-phenylethan-1-one] | 17.2 ± 0.76 | 0.47 | 0.56 ± 0.03 | without remarkable shifts | without remarkable shifts | 1.41 ± 0.05 | 68 | hyperchromic effect | 2.12 ± 0.098 | 113 ± 5.1 | 200.53 | 2.12 | ~4 | 0.26 ± 0.016 µM | – | 1.62 ± 0.05 | ~4 | –
